These results are taken from ChEMBL document CHEMBL2406979, “Antitumor activity of 2-hydroxycinnamaldehyde for human colon cancer cells through suppression of β-catenin signaling” (J Nat Prod, 2013).

Active and inactive are the calls of the source. The rule behind the calls is not given here.

For series [1], the system named is HCT-116. Nature of the series: Inhibition of Wnt/beta-catenin signaling pathway in human HCT116 cells assessed as downregulation of CCND1 protein expression at 5 to 10 uM after 24 to 48 hrs by Western blot analysis. In kind it is cell-based. An outline of the steps: (§1)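 HCT116 cells treated 24 or 48 h. Lysed in RIPA buffer; equal protein run on 8−13% SDS-PAGE, blotted to PVDF, probed for β-catenin, c-myc and cyclin D1, detected by ECL. β-Actin served as internal standard; four determinations.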
(In general: In western blotting, separated proteins are transferred to a membrane and probed.)

Another series relates to HEK293. Nature of the series: Inhibition of Wnt/beta-catenin (unknown origin) signaling pathway expressed in HEK293 cells assessed as inhibition of TCF4 transcriptional activity after 24 hrs by TOPflash reporter gene assay. The following applies: Homo sapiens. In kind it is cell-based. Summed up: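 HEK293 cells seeded at 1.5 × 10^4/well. After 24 h, lipofected with 0.1 μg TOPflash or FOPflash, 0.005 μg Renilla, 0.02 μg β-catenin and 0.004 μg TCF4 vectors. Treated 24 h after transfection for 24 h. Dual luciferase read-out, firefly normalized to Renilla, relative to vehicle; triplicate.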
On the technique in general: In a reporter assay the amount or activity of a reporter protein is the signal.

For series [2], the system named is Mus musculus. Nature of the series: In vivo inhibition of Wnt/beta-catenin signaling pathway in human HCT116 cells xenografted in BALB/c-nu mouse assessed as downregulation of CMYC protein expression at 10 to 20 mg/kg, ip administered 3 times per week measured after 4 weeks by Western blot analysis. It is filed as functional, organism-based. The following applies: HCT-116. An outline of the steps: (§2)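 Part of each frozen xenograft tumor was thawed on ice and hand-homogenized in Complete Lysis Buffer. Protein was quantified and aliquots stored at −80 °C. Western blot: SDS-PAGE, PVDF transfer, ECL detection, compared with vehicle-treated tumors.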
(In general: In xenograft studies the graft and the host belong to different species.)

For series [3], the system named is Mus musculus. Nature of the series: In vivo inhibition of Wnt/beta-catenin signaling pathway in human HCT116 cells xenografted in BALB/c-nu mouse assessed as downregulation of cyclin D1 expression at 10 to 20 mg/kg, ip administered 3 times per week measured after 4 weeks by hematoxylin staining-based inverted phase-contrast microscopic analysis. In kind it is functional, organism-based. The following applies: HCT-116.

The subject of series [4] is Mus musculus. Nature of the series: In vivo inhibition of Wnt/beta-catenin signaling pathway in human HCT116 cells xenografted in BALB/c-nu mouse assessed as downregulation of Ki-67 expression at 10 to 20 mg/kg, ip administered 3 times per week measured after 4 weeks by hematoxylin staining-based inverted phase-contrast microscopic analysis. It is filed as functional, organism-based. The following applies: HCT-116. Summed up: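 Immunohistochemistry on xenograft tumor sections from ip-dosed mice. Ki-67 detected with anti-Ki67 antibody and an LSAB+ HRP system. Sections counterstained with hematoxylin and photographed under an inverted phase-contrast microscope at 200×.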

Series [5] has as its system HCT-116. Nature of the series: Inhibition of Wnt/beta-catenin signaling pathway in human HCT116 cells assessed as downregulation of NKD1 mRNA expression at 5 to 10 uM after 12 hrs by real-time PCR analysis. It is filed as cell-based. Summed up:
(§3)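 HCT116 cells treated 12 h. Total RNA by TRI reagent, reverse-transcribed, SYBR Green real-time PCR: 40 cycles of 95 °C 20 s, 56 °C 20 s, 72 °C 30 s. Fold change by 2^−ΔΔCT normalized to β-actin, relative to untreated control; quadruplicate.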

For series [6], the system named is Mus musculus. Nature of the series: In vivo inhibition of Wnt/beta-catenin signaling pathway in human HCT116 cells xenografted in BALB/c-nu mouse assessed as downregulation of CMYC mRNA expression at 10 to 20 mg/kg, ip administered 3 times per week measured after 4 weeks by real-time PCR analysis. It is filed as functional, organism-based. The following applies: HCT-116. An outline of the steps: (§4)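 Frozen tumors from ip-dosed HCT116 xenograft mice were extracted with TRI reagent and reverse-transcribed. SYBR Green real-time PCR run 40 cycles of 95/56/72 °C. Expression by 2^−ΔΔCT normalized to β-actin, relative to vehicle-treated controls; quadruplicate.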

Series [7] relates to HCT-116. Kind of series: Inhibition of Wnt/beta-catenin codon 45 deletion mutant signaling pathway human HCT116 cells assessed as inhibition of TCF4 transcriptional activity after 24 hrs by TOPflash reporter gene assay. It is filed as cell-based. An outline of the steps:
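HCT116 cells seeded at 1.5 × 10^4/well and lipofected after 24 h with 0.1 μg TOPflash (or FOPflash) plus 0.005 μg Renilla; no β-catenin/TCF4 added. Treated 24 h for 24 h. Dual luciferase, Renilla-normalized, relative to vehicle; means ± SD, n = 3, four separate determinations.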

Series [8] concerns HCT-116. Nature of the series: Antitumor activity against human HCT116 cells xenografted in BALB/c-nu mouse assessed as tumor growth inhibition at 10 mg/kg, ip administered 3 times per week for 4 weeks measured every 2 to 3 days during treatment relative to control. It is filed as functional. The following applies: HCT-116, ip, route intraperitoneal, read-out: TGI. An outline of the steps: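 Female BALB/c-nu mice, 4−6 weeks old, acclimated one week, given 2 × 10^6 HCT116 cells sc in the flank. Dosing began near 100 mm3, about day 8; five mice per group. Dose in 0.5% Tween 80 in normal saline, 200 μL ip; controls got vehicle. Tumor volume by caliper = L × W × H/2. Study ended when control tumors averaged ~1300 mm3.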

The test system of series [9] is Mus musculus. Kind of series: In vivo inhibition of Wnt/beta-catenin signaling pathway in human HCT116 cells xenografted in BALB/c-nu mouse assessed as downregulation of beta-catenin expression at 10 to 20 mg/kg, ip administered 3 times per week measured after 4 weeks by hematoxylin staining-based inverted phase-contrast microscopic analysis. The following applies: HCT-116. It is filed as functional, organism-based.

The subject of series [10] is HCT-116. Nature of the series: Inhibition of Wnt/beta-catenin signaling pathway in human HCT116 cells assessed as downregulation of PLAU mRNA expression at 5 to 10 uM after 12 hrs by real-time PCR analysis. It is filed as cell-based. An outline of the steps:
as §3

Series [11] has as its system HCT-116. Nature of the series: Inhibition of Wnt/beta-catenin signaling pathway in human HCT116 cells assessed as downregulation of DKK1 mRNA expression at 5 to 10 uM after 12 hrs by real-time PCR analysis. It is filed as cell-based. Summed up: as §3
For series [12], the system named is HCT-116. Nature of the series: Inhibition of Wnt/beta-catenin signaling pathway in human HCT116 cells assessed as downregulation of total beta-catenin protein expression at 5 to 10 uM after 24 to 48 hrs by Western blot analysis. In kind it is cell-based. An outline of the steps: as §1
For series [13], the system named is Mus musculus. Nature of the series: In vivo inhibition of Wnt/beta-catenin signaling pathway in human HCT116 cells xenografted in BALB/c-nu mouse assessed as downregulation of PLAU mRNA expression at 10 to 20 mg/kg, ip administered 3 times per week measured after 4 weeks by real-time PCR analysis. In kind it is functional, organism-based. The following applies: HCT-116. Summed up: as §4

Series [14] concerns Mus musculus. Kind of series: Toxicity in BALB/c-nu mouse xenografted with human HCT116 cells assessed as change in body weight at 10 to 20 mg/kg, ip administered 3 times per week measured for 4 weeks. It is filed as organism-based, HCT-116. Details: dose 10-20 mg/kg, route intraperitoneal. The following applies: in vivo, 672 h. Summed up:
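Same HCT116 flank xenograft in female BALB/c-nu mice, five per group, dosed ip in 0.5% Tween 80/saline with vehicle controls. Toxicity was judged from lethality and body weight loss, with body weights tracked through the study.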

Series [15] relates to Mus musculus. Kind of series: In vivo inhibition of Wnt/beta-catenin signaling pathway in human HCT116 cells xenografted in BALB/c-nu mouse assessed as downregulation of survivin protein expression at 10 to 20 mg/kg, ip administered 3 times per week measured after 4 weeks by Western blot analysis. In kind it is functional, organism-based. The following applies: HCT-116. Summed up:
as §2

Series [16] concerns Mus musculus. Kind of series: In vivo inhibition of Wnt/beta-catenin signaling pathway in human HCT116 cells xenografted in BALB/c-nu mouse assessed as downregulation of CCND1 protein expression at 10 to 20 mg/kg, ip administered 3 times per week measured after 4 weeks by Western blot analysis. It is filed as functional, organism-based. The following applies: HCT-116. An outline of the steps: as §2

In the case of `O=C/C=C/c1ccccc1O` [2-HYDROXYCINNAMALDEHYDE], the inhibition result with HCT-116 [1], in the series on Mus musculus [2], with Mus musculus [3], in the series with Mus musculus [4], in the series with HCT-116 [5] and with Mus musculus [6] was “Active” each time. The inhibition result in the series on Mus musculus [9], in the series with HCT-116 [10], with HCT-116 [11], in the series with HCT-116 [12], in the series on Mus musculus [13] and with Mus musculus [15] was “Active” in each case. Moreover, the inhibition entry in the series with Mus musculus [16] was “Active”. Besides, the inhibition entry in the series on HEK293 and in the series with HCT-116 [7] was “Dose-dependent effect” each time. In the series on HCT-116 [8], the inhibition in vivo at 10 mg/kg was found to be 52%. Besides, the Activity entry in the series on Mus musculus [14] is given as “Non-toxic”.
